Data on nine compounds can be found in ChEMBL document CHEMBL2062424, “Bioactive sesquiterpenoids from the rhizomes of Acorus calamus” (J Nat Prod, 2012).

Active and inactive are the calls of the source. No cut-off for these calls is given here.

What all share (assay type): functional, cell-based
One assay relates to Bel-7402. In words: Cytotoxicity against human Bel7402 cells by MTT assay.
For the next assay, the system named is HCT-8. In words: Cytotoxicity against human HCT8 cells by MTT assay.
A further assay relates to BGC-823. Description: Cytotoxicity against human BGC823 cells by MTT assay. For orientation: Tetrazolium assays rely on reduction of a dye to a coloured formazan, in cell work by metabolically active cells.
The next assay concerns A2780. Description: Cytotoxicity against human A2780 cells by MTT assay.
A further assay concerns HepG2. Description: Hepatoprotective activity against N-acetyl-p-aminophenol-induced toxicity in human HepG2 cells at 10 uM after 48 hrs by MTT assay. An outline of the steps:
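HepG2 cells kept in DMEM with 10% fetal calf serum plus penicillin/streptomycin at 37 °C, 5% CO2, passaged with 0.25% trypsin/0.02% EDTA. After seeding and overnight incubation, 10 μM test sample added together with APAP (8 mM final) for 48 h. MTT (0.5 mg/mL) added for 4 h, formazan dissolved in DMSO, absorbance at 570 nm. Bicyclol 10 μM as positive control; mean ± SD, n = 3.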

The test system of a further assay is A549. Description: Cytotoxicity against human A549 cells by MTT assay.

The term IC50 denotes the point on the concentration scale where inhibition reaches its midpoint. On to `CC(C)[C@]1(O)C(=O)C[C@H](C)[C@@]12CC[C@](C)(O)C(=O)C2`, for which the IC50 in the assay on Bel-7402, in the assay on HCT-8, with BGC-823, in the assay with A2780 and in the assay on A549 was greater than 10 µM each time. The result with HepG2 was Active.
For the compound `CC1=CCC23OC(C(C)(C)O)(CC12O)C(=O)C=C3C` (racemic), the IC50 with Bel-7402, with HCT-8, in the assay with BGC-823, in the assay on A2780 and in the assay with A549 was greater than 10 µM throughout. In addition, the outcome in the assay with HepG2 was Active.
`CC1=C[C@@H](O)[C@@]2(CC1=O)[C@@H](C(C)C)C(=O)C[C@@H]2C` (relative stereo): the IC50 with Bel-7402, in the assay on HCT-8, in the assay with BGC-823, in the assay on A2780 and in the assay with A549 was greater than 10 µM throughout.
`C[C@@H]1C(=O)CC[C@@H](C)[C@]2(O)C=C(C(C)(C)O)C(=O)[C@@H]12` [CALAMUSIN A]: the IC50 with Bel-7402, in the assay on HCT-8, with BGC-823, in the assay on A2780 and with A549 was greater than 10 µM in each case.
For the compound `C[C@@H]1CC[C@]2(O)O[C@]13C=C(C(C)(C)O)C(=O)[C@H]3[C@@H]2C` [CALAMUSIN B], the IC50 in the assay on Bel-7402, in the assay on HCT-8, with BGC-823, with A2780 and in the assay on A549 was greater than 10 µM each time.
For the compound `CC1=C[C@H](O)[C@]2(CC1=O)[C@H](C)CC(=O)[C@H]2C(C)C` [CALAMUSIN E], the 50% inhibitory concentration (IC50) with Bel-7402, in the assay on HCT-8, in the assay with BGC-823, with A2780 and in the assay with A549 was greater than 10 µM throughout.
As to `CC(C)=C1C(=O)C[C@@H](C)[C@@]2(O)CC[C@H](C)C(=O)[C@@H]12` [CALAMUSIN G], the IC50 in the assay on Bel-7402, in the assay on HCT-8, with BGC-823, in the assay on A2780 and in the assay with A549 was greater than 10 µM in each case. Moreover, the outcome with HepG2 was Active.
Take `Cc1ccc(C(C)C)c2c1[C@H](O)C[C@@](C)(O)[C@H]2O` [CALAMUSIN H]: the IC50 in the assay with Bel-7402, in the assay with HCT-8, in the assay with BGC-823, in the assay on A2780 and with A549 was greater than 10 µM each time.
As for `C[C@]1(O)CC[C@H](O)[C@@]2(C)CCC(=O)C=C12` [CALAMUSIN I], the IC50 with Bel-7402, in the assay with HCT-8, with BGC-823, in the assay with A2780 and with A549 was greater than 10 µM each time. Also, the outcome in the assay with HepG2 was Active.
